Results on three compounds are retold here after ChEMBL document CHEMBL5653631, “A Potent and Selective ULK1 Inhibitor Suppresses Autophagy and Sensitizes Cancer Cells to Nutrient Stress” (iScience, 2018).

The target in assay [1] is Macrophage-stimulating protein receptor (Homo sapiens) (UniProt Q04912). The experiment in a line: Inhibition of human recombinant RON at 40 nM in presence of ATP by radiometric assay relative to control.
Assay [2] addresses T1, Serine/threonine-protein kinase BRSK1 (Homo sapiens) (UniProt Q8TDC3).
T1 sequence (whole entry): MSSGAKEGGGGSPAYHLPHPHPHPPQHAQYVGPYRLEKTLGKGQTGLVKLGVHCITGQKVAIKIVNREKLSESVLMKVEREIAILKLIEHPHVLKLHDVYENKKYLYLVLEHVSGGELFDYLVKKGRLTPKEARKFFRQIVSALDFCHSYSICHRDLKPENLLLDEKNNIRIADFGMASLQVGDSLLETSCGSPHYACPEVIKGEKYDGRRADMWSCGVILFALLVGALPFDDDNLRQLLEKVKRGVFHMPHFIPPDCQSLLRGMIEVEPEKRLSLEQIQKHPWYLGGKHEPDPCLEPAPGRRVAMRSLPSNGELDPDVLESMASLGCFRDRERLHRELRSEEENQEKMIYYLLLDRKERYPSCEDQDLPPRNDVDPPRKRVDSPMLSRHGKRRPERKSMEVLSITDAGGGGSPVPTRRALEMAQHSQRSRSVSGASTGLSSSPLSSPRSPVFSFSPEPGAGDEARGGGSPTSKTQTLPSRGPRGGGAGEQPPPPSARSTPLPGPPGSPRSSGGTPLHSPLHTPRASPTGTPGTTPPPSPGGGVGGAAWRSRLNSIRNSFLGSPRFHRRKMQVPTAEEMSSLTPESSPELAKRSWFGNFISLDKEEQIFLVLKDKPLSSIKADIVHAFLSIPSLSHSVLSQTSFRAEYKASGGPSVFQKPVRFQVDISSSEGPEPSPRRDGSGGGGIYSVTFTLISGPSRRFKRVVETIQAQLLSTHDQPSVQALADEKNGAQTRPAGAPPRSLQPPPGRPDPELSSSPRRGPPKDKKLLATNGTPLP
The experiment in a line: Inhibition of human recombinant BRSK1 at 40 nM in presence of ATP by radiometric assay relative to control. The procedure, abridged:
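Recombinant human kinase panel (327 kinases) run as radiometric activity assays, each kinase in duplicate at one compound concentration. Activity remaining expressed relative to vehicle control; percent inhibition taken as 100% minus % activity remaining.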

For assay [3], the target named is Tyrosine-protein kinase JAK1 (Homo sapiens) (UniProt P23458). As to the kind of experiment: Inhibition of human recombinant JAK1 at 40 nM related to control ULK1.
Assay [4] deals with Fibroblast growth factor receptor 1 (Homo sapiens) (UniProt P11362). As to the kind of experiment: Inhibition of human recombinant FGFR1 at 40 nM related to control ULK1.
For assay [5], the target named is T2, Mitogen-activated protein kinase kinase kinase kinase 2 (Homo sapiens) (UniProt Q12851).
T2 sequence (whole entry): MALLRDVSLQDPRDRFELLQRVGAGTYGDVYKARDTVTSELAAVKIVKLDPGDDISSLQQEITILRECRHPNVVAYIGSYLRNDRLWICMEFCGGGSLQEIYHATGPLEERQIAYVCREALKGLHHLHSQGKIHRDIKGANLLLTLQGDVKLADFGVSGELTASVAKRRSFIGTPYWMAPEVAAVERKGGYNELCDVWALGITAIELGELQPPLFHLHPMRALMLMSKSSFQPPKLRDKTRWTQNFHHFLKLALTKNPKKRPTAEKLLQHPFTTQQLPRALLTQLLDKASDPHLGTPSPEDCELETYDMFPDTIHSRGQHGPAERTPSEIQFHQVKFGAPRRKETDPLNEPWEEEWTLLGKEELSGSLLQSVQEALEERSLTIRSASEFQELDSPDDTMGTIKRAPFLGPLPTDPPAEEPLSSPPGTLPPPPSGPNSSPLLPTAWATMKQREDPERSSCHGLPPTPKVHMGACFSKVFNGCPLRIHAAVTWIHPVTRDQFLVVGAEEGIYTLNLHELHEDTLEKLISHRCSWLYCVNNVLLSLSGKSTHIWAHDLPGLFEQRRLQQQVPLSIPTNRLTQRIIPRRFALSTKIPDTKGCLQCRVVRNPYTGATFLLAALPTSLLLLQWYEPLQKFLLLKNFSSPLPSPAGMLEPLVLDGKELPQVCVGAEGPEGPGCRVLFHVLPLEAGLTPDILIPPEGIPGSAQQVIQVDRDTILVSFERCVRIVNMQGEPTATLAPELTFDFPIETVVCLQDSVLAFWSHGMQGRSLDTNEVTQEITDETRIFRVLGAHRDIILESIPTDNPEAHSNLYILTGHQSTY
The experiment in a line: Inhibition of human recombinant GCK at 500 nM in presence of ATP by radiometric assay relative to control.

Assay [6] concerns the target Serine/threonine-protein kinase ATR (Homo sapiens) (UniProt Q13535). As to the kind of experiment: Inhibition of human recombinant ATR at 500 nM related to control ULK1. The procedure, abridged: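 Panel of 327 recombinant human kinases, each assayed in vitro by radiometric activity assay in duplicate at a single inhibitor concentration per compound, chosen with reference to its ULK1 inhibition. Activity remaining was expressed as percent of vehicle control, and percent inhibition was calculated as 100 minus percent activity remaining.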

Assay [7] deals with T3, Tribbles homolog 2 (Homo sapiens) (UniProt Q92519).
T3 sequence (whole entry): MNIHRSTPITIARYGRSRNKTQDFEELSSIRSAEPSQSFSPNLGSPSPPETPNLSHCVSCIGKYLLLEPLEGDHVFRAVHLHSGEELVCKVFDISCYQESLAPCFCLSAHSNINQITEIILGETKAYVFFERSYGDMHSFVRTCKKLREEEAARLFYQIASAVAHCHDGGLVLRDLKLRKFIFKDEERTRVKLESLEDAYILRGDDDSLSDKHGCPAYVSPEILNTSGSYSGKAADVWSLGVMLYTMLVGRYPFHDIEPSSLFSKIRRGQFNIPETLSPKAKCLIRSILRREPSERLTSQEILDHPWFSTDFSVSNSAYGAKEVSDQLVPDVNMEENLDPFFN
The experiment in a line: Inhibition of human recombinant Trb2 at 15 nM in presence of ATP by radiometric assay relative to control.

Assay [8] deals with Serine/threonine-protein kinase PRP4 homolog (Homo sapiens) (UniProt Q13523). As to the kind of experiment: Inhibition of human recombinant PRP4 at 15 nM related to control ULK1.
Assay [9] has as its target Serine/threonine-protein kinase D2 (Homo sapiens) (UniProt Q9BZL6). As to the kind of experiment: Inhibition of human recombinant PKD2 at 15 nM in presence of ATP by radiometric assay relative to control.
For assay [10], the target named is Tyrosine-protein kinase JAK2 (Homo sapiens) (UniProt O60674). As to the kind of experiment: Inhibition of human recombinant JAK2 at 15 nM related to control ULK1.
Sequence of Tyrosine-protein kinase JAK2 (Homo sapiens) (O60674 whole entry): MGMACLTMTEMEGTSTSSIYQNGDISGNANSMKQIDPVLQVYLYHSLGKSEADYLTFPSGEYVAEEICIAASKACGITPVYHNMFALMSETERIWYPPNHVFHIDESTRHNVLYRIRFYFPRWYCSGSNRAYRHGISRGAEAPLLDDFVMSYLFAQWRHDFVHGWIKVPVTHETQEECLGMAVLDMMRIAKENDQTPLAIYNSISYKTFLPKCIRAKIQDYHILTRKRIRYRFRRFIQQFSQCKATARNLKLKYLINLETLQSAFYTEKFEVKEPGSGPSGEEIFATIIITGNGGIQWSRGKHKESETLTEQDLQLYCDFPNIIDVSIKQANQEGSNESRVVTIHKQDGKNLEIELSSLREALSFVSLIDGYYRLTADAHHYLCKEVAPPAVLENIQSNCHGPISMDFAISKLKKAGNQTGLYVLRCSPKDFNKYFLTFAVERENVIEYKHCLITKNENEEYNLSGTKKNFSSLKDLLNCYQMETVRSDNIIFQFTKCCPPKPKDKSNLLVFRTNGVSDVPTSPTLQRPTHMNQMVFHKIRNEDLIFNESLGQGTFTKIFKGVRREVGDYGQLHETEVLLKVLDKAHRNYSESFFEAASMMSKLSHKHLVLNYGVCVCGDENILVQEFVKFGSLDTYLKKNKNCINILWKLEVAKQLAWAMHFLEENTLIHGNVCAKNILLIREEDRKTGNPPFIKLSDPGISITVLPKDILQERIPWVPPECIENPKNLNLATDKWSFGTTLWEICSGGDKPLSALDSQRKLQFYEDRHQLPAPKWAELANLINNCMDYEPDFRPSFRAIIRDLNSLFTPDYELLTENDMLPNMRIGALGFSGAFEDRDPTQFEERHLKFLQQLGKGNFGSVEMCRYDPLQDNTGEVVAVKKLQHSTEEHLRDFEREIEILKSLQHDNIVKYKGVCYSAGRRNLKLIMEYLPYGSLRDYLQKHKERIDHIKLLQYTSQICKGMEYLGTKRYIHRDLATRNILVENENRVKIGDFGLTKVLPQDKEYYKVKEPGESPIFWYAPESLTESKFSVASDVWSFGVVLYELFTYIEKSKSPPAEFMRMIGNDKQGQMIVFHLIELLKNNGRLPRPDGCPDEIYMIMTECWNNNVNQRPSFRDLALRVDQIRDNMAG

Sequence of Serine/threonine-protein kinase PRP4 homolog (Homo sapiens) (Q13523 whole entry): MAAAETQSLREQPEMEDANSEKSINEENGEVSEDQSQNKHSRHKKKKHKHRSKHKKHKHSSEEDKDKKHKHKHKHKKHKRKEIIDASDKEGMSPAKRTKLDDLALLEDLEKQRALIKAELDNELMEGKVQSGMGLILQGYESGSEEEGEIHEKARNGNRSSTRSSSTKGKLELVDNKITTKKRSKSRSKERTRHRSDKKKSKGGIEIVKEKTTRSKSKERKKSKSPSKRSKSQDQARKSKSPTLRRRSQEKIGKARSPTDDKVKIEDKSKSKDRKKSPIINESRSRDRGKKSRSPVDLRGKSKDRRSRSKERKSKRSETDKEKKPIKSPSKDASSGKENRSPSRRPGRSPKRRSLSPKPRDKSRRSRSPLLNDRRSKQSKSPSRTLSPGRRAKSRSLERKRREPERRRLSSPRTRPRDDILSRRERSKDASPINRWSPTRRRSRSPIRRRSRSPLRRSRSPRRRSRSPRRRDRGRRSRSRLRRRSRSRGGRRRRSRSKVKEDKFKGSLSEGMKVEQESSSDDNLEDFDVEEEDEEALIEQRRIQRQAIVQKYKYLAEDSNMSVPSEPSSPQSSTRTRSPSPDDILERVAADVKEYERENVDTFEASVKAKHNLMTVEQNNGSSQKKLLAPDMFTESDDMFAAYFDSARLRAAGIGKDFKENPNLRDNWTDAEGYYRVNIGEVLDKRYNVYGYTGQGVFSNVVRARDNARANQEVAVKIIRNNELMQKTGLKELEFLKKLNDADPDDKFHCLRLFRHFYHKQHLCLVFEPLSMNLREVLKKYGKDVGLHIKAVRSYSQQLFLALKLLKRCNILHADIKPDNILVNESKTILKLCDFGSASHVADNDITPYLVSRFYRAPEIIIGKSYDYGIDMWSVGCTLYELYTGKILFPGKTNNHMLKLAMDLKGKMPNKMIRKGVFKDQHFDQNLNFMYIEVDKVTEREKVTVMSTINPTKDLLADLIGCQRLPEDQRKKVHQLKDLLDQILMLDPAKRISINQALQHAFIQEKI
Sequence of Serine/threonine-protein kinase ATR (Homo sapiens) (Q13535 whole entry, looked up): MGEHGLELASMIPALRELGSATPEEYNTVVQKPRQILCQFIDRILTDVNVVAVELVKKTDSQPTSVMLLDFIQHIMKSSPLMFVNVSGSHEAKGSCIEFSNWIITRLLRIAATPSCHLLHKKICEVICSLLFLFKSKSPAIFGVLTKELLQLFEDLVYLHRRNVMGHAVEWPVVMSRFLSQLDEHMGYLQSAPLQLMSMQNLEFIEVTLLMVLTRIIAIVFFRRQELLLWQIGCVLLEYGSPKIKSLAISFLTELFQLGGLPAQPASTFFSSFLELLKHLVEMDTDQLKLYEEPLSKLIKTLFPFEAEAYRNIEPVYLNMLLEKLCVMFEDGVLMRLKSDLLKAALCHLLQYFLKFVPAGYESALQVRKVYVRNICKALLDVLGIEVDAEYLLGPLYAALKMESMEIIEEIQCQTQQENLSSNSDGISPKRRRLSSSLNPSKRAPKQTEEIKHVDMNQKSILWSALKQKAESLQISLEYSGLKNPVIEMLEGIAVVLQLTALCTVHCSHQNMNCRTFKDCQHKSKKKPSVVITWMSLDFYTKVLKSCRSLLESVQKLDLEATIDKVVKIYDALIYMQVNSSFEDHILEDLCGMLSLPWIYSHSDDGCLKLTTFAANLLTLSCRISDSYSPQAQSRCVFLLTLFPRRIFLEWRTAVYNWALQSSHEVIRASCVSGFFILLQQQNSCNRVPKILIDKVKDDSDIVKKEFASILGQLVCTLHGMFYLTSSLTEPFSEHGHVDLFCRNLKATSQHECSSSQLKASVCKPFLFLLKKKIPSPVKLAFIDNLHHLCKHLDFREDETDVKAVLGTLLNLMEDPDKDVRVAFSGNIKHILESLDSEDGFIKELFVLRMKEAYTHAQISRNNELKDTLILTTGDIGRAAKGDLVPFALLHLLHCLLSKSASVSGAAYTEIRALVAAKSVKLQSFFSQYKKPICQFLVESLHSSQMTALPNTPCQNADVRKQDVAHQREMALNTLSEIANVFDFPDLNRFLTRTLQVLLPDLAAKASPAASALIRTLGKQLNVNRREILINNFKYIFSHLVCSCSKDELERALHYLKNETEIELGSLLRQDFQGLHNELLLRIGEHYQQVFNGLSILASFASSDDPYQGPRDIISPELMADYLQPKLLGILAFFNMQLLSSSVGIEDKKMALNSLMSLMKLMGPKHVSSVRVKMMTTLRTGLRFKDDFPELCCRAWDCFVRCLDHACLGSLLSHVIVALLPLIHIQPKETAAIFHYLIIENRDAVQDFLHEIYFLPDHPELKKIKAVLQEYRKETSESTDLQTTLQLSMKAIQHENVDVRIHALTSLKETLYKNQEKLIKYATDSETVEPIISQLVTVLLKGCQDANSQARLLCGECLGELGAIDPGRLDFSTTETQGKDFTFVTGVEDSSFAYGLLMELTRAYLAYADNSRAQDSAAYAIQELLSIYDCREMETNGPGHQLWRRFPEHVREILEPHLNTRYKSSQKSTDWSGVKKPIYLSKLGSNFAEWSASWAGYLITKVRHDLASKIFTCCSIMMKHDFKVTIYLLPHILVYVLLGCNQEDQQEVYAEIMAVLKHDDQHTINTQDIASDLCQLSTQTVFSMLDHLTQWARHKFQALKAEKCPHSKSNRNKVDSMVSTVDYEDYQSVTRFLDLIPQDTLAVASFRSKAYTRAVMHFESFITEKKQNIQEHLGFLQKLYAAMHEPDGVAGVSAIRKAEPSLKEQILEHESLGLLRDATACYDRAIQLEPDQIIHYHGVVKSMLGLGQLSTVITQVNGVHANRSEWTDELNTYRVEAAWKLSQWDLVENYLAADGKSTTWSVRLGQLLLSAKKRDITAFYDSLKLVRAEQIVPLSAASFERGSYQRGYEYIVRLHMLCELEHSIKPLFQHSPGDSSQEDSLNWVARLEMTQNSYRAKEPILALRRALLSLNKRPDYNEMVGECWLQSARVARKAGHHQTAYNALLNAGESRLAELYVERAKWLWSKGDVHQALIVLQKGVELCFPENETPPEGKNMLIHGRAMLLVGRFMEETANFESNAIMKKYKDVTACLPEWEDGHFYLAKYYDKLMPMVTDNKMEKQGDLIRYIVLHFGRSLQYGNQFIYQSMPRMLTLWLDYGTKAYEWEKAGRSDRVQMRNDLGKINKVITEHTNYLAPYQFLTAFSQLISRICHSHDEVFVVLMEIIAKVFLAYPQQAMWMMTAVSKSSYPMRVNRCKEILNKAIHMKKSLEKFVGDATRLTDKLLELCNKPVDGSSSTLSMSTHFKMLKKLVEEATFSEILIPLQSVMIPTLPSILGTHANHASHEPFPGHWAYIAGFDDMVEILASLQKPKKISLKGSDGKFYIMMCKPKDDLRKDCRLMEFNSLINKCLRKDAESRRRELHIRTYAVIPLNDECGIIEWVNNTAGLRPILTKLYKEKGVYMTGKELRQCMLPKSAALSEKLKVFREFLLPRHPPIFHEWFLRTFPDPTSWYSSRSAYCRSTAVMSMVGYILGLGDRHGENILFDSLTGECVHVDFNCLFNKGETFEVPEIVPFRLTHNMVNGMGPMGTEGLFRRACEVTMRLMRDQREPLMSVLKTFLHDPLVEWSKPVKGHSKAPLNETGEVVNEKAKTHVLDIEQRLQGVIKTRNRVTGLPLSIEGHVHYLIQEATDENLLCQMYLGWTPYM

In general, inhibition refers to the share of the control response that was lost under treatment. As for `O=C(N[C@@H](C1CC1)C(F)(F)F)c1cc(-c2cnn3cc(-c4ccc(F)cc4)cnc23)cs1`, the inhibition is 0% in assay [1] and 2% in assay [2]. The fold change (FC) in assay [3] and in assay [4] was 0 each time.
With `CNC(=O)c1ccccc1Oc1nc(Nc2cc(OC)c(OC)c(OC)c2)ncc1Br`, the inhibition in assay [5] was 33%. For the same compound, the fold change (FC) in assay [6] amounted to 0.
`CC(C)[C@H](NC(=O)c1cc(-c2cnn3cc(-c4ccc(OCCN5CCCCC5)cc4)cnc23)cs1)C(F)(F)F`: the results for the inhibition in assay [7] and in [9] were 36% and 0%, respectively. Further, the fold change (FC) in [8] and in [10] was 0.07 each time.
